Screening data (PubChem BioAssay)
PvdQ acylase – P. aeruginosa PvdQ acylase inhibitors, primary screen, biochemical, fluorescence, plate reader and imaging, single point | purified PvdQ acylase | inhibition, % at 10 µM | hit rate 0.063% among 340,000 | AID 488965, 2010; in the data active means inhibition above about 30%, passing the limit was not always enough; inconclusive means no clear call, values can overlap the other calls
SR-BI DiI-HDL act – activators of SR-BI mediated DiI-HDL uptake, primary screen, ldlA[mSR-BI] CHO cells, DiI fluorescence; hit rate 0.096% among 320,000; activation, % at 12.5 µM; 3 h; 100 = double the neutral-control signal;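 active means mean replicate activation of at least 60% and every replicate at or above 60%; inconclusive means mean or all-replicate condition met, but not both; inactive means mean below 60% and not all replicates reaching 60%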
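Test system: SR-BI-overexpressing, LDLR-lacking CHO cells; Medium: Ham's F12 with 0.5% BSA, HEPES 25 mM, pH 7.4; Schedule: 3 h, 37 °C; Technique: bottom-read fluorescence, 550/595 nm.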
dFosB act-1 – activators of delta FosB homodimer, primary screen, biochemical, fluorescence polarization, TAMRA-CDK5 oligo, single point; Protein FosB (Mus musculus), P13346; purified delta FosB; percent of positive-control signal above neutral wells; activation, % at 25 µM; hit rate 0.99% among 340,000; AID 493131, 2011;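 active means mean activation above about 17%, with every replicate also reaching it, limit read from the data, passing the limit was not always enough; inconclusive means only one of the two conditions met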
Target sequence (P13346 whole entry, looked up): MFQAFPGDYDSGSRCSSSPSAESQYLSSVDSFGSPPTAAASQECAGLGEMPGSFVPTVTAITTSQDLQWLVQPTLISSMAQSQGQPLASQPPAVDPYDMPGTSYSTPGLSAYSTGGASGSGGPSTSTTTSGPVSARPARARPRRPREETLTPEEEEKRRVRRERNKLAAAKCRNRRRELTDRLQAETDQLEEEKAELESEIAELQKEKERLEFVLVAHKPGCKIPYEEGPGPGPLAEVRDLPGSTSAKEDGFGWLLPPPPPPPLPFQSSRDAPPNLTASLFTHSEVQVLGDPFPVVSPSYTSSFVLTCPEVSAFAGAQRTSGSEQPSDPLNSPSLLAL
SR-BI DiI inh – inhibitors of SR-BI mediated HDL lipid uptake, primary screen, ldlA[mSR-BI] cells, fluorescence, single point. Scavenger receptor class B member 1 (Mus musculus), Q61009. ldlA[mSR-BI] CHO cells, DiI-HDL uptake fluorescence, 3 h. inhibition, % at 12.5 µM. hit rate 0.96% among 320,000. AID 488896, 2010;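 active means mean replicate inhibition of at least 70% and a set share of replicates each scoring 70 or more; inconclusive means meets just one of the two criteria; inactive means fails both criteria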
rRNA inh HTS – reduced GFP signal of wild-type E. coli, primary screen, bacterial rRNA inhibitor project, GFP/RFP fluorescence, OD600, single point | E. coli WT GFP vs humanized-ribosome RFP mutants, 24 h; active compounds read low; DMSO median 0, no signal -100 | GFP signal change (wild-type ribosome), % (no concentration beside the values) | hit rate 1.6% among 350,000;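 active means significant combined selectivity score with lowered wild-type GFP, culture density cut under 30%, mutant RFP and density less affected; inactive means any of these conditions unmet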
Xi reactivation – activators of inactive X chromosome reactivation, primary screen, imaging, XiGFP fibroblasts, GFP high-content imaging, set 2; XiGFP mouse fibroblasts, % GFP-positive cells imaging, 3 d; cells co-treated with 5-aza-dC sensitizer; scaled so ellipticine positive control = 100%; activation, % at 7.58 µM; hit rate 0.055% among 360,000;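 active means mean normalized replicate activation at least 10% and every replicate at or above 10%; inconclusive means only one of the two criteria met; inactive means mean below 10% and not all replicates reach 10%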
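System: 68-5-11 XiGFP fibroblast line; Timing: 3 days compound exposure; Compound dosing: one concentration, pinned; Benchmarks: positive control ellipticine, 6 µM final; Buffer or medium: DMEM containing 5-aza-dC.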
dFosB act-2 – activators of mouse delta FosB DNA binding, confirmation, biochemical, fluorescence polarization, TAMRA-CDK5 oligo, cherry-picked samples | purified delta FosB; normalised: neutral wells 0, positive control 100 | activation, % at 24.9 µM | shares compounds with dFosB act-1 | 2,400 tested, under 10 active;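 active means highest replicate activation at or above 34% and every replicate reaching that threshold; inconclusive means meets only one of the two criteria; inactive means meets neither criterion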;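 further: higher polarization means more probe DNA bound by delta FosB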
Each line names hits and unclear results; the compound was inactive in the other large screens (follow-up assays come after a bar, where shown). In the library only some 2.6% were active in any assay of this set; here they are far more common.

O=S(=O)(c1ccc2ccccc2c1)N1CCN(Cc2ccccn2)CC1	none
CC(C)c1nc(SCC(=O)Nc2ccc3c(c2)OCCO3)c2c(=O)n(C)c(=O)n(C)c2n1	dFosB act-1 24 | dFosB act-2 inactive
CN(C)CCCN(C(=O)c1ccc(C(=O)c2ccccc2)cc1)c1nc2ccc(F)cc2s1	dFosB act-1 30 | dFosB act-2 inactive
Cc1cc(C)cc(NC(=O)COC(=O)CCC2CCCC2)c1	none
Cc1ccc(Cl)cc1NC(=O)C(=O)N/N=C/c1ccc2c(c1)OCO2	dFosB act-1 40 | dFosB act-2 inactive
NC1=NCc2ccccc21	none (no result: rRNA inh HTS, Xi reactivation)
O=C(CSc1nc2ccccc2c(=O)n1Cc1ccc(F)cc1)NCc1cccs1	dFosB act-1 35 | dFosB act-2 inactive
NC(=O)c1ccc(NC(=O)COC(=O)/C=C/c2ccc3c(c2)OCO3)cc1	dFosB act-1 24 (no result: SR-BI DiI-HDL act, SR-BI DiI inh) | dFosB act-2 inactive
O=C(N/N=C\C=C\c1ccc(Br)cc1)c1ccc2c(c1)OCO2	dFosB act-1 24 | dFosB act-2 inactive
Cc1sc(NC(=O)Cn2c(=O)oc3ccccc32)nc1-c1ccc(Cl)cc1	dFosB act-1 40 | dFosB act-2 inactive
O=C(Nc1cccc(S(=O)(=O)N2CCOCC2)c1)C1CCCCN1S(=O)(=O)c1ccccc1 (stereo not given)	none
CCCN(N=Nc1cccc([N+](=O)[O-])c1)c1cccc([N+](=O)[O-])c1	none (no result: Xi reactivation)
Cn1c(/C(C#N)=C/c2ccc(-c3ccc(S(N)(=O)=O)cc3)o2)nc2ccccc21	none (no result: rRNA inh HTS)
CCOc1ccc(/C=N/NC(=O)c2cc3ccccc3cc2OC)cc1	dFosB act-1 19 | dFosB act-2 inactive
CCOC(=O)N1CCC(N2C(=O)c3ccc(C(=O)Nc4ccc(OC)cc4)cc3C2=O)CC1	dFosB act-1 30 | dFosB act-2 inactive
CCc1ccc(NC(=O)C(NS(=O)(=O)c2ccc3c(c2)CCN3C(C)=O)C(C)C)cc1 (stereo not given)	dFosB act-1 37 | dFosB act-2 inactive
C#CCOCCOCCOCCNc1nc(N2CCN(C(=O)[C@H](CCCCN)n3cc(CN)nn3)CC2)nc(N2CCN(C(=O)[C@H](CCCCN)n3cc([C@@H](N)[C@H](C)CC)nn3)CC2)n1	dFosB act-1 43 | dFosB act-2 inactive
O=C(/C=C/c1ccccc1Cl)Nc1ccc2c(c1)C(=O)NC2=O	dFosB act-1 20 | dFosB act-2 inactive
O=C(N/N=C/c1ccc(F)cc1)c1cc(-c2ccc3c(c2)OCO3)n[nH]1	dFosB act-1 29 (no result: rRNA inh HTS) | dFosB act-2 inactive
O=C(Nc1ccc(F)cc1)Nc1nnc(Cc2ccccc2F)s1	dFosB act-1 21 | dFosB act-2 inactive
CC(C)C(=O)N1CCN(c2ccccc2NC(=O)c2ccc(C#N)cc2F)CC1	none
O=C(Nc1ccncc1)c1ccc2c(c1)C(=O)N(C1CCCCC1)C2=O	dFosB act-1 26 (no result: rRNA inh HTS, Xi reactivation) | dFosB act-2 inactive
CCOc1ccc(NC(=S)N=Nc2c(O)[nH]c3ccccc23)cc1	none
NC(=O)c1nsc(C(=O)N(c2cccc(O)c2)C(C(=O)NC2CCCC2)c2ccc(Cl)cc2)c1N (stereo not given)	dFosB act-1 71 | dFosB act-2 inactive
